Measurements from ChEMBL document CHEMBL5316332 (J Med Chem, 2023).
Active and inactive are the calls of the source. The rule behind the calls is not given here.

What was measured:
[1] = target: T1, Bone morphogenetic protein receptor type-2 (Homo sapiens, UniProt Q13873); assay: (§1) Inhibition of recombinant C-terminal 6His-tagged human BMPR2 (188 to 517 residues) expressed in Escherichia coli Rosetta assessed as apparent inhibition constant using ATP as substrate incubated for 30 mins by Morrison plot analysis; conditions: read-out: Ki(app)
T1 sequence (Q13873 whole entry): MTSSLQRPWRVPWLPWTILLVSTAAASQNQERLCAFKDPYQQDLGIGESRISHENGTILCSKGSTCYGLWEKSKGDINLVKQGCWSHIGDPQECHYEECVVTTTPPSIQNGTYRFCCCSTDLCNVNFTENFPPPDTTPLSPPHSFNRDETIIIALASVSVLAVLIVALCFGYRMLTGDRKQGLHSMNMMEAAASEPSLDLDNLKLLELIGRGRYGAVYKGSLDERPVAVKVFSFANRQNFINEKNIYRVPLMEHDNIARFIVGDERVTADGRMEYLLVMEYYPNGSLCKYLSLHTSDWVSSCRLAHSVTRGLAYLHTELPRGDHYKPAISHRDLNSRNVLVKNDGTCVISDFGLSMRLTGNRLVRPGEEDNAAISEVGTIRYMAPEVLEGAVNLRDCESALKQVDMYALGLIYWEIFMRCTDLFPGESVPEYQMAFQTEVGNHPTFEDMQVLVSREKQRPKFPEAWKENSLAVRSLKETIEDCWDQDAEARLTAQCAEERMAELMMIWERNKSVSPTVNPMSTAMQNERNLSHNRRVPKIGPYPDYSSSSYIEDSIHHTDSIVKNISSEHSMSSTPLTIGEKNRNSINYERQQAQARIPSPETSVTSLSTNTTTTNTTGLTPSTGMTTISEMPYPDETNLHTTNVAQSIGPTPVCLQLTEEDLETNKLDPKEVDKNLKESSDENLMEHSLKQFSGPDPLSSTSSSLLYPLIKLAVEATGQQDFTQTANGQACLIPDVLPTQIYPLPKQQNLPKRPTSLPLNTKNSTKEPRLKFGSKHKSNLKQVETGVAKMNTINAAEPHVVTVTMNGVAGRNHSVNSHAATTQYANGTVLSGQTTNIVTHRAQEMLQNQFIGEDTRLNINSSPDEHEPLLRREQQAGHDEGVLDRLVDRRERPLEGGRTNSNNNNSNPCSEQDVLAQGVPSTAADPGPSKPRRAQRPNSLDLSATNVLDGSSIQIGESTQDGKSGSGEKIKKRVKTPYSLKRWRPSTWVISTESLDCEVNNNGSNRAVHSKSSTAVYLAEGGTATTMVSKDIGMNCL
Method in brief: (§2)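 Purified His-tagged BMPR2 kinase domain with no peptide substrate (intrinsic ATPase). 10 μM ATP, 0.02% Tween-20, kinase buffer, 50 μL, enzyme level optimized for initial-velocity conditions. 30 min at 30 °C. Leftover ATP read by Kinase-Glo luminescence, with no-kinase controls. Kiapp from a modified Morrison equation fitted to normalized fractional activity, assuming no specific inhibition mode.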

[2] = Metabolic stability in mouse liver microsomes assessed as half life at 2 uM and mesured upto 60 mins in presence of NADPH by UHPLC-MS analysis; format: ADME, Microsome; conditions: for t1/2: microsomes, 1 h, 2 µM
[3] = Metabolic stability in human liver microsomes assessed as half life at 2 uM and mesured upto 60 mins in presence of NADPH by UHPLC-MS analysis; format: ADME, Microsome; conditions: for t1/2: microsomes, 1 h, 2 µM
[4] = Metabolic stability in mouse liver microsomes assessed as intrinsic clearance per mg of protein at 2 uM and mesured upto 60 mins in presence of NADPH by UHPLC-MS analysis; format: ADME, Microsome; conditions: for microsomal intrinsic clearance: microsomes, 1 h, 2 µM
[5] = Metabolic stability in human liver microsomes assessed as intrinsic clearance per mg of protein at 2 uM and mesured upto 60 mins in presence of NADPH by UHPLC-MS analysis; format: ADME, Microsome; conditions: for microsomal intrinsic clearance: microsomes, 1 h, 2 µM
[6] = Inhibition of BMP signalling pathway in BMP2-stimulated human HEK293T cells expressing BRE and luciferase reporter assessed as inhibition of luciferase transactivation by measuring BRE-reporter activity preincubated for 30 mins followed by BMP2 stimulation and measured after 6 hrs by Bright-GLO mediated luciferase assay; format: cell-based; conditions: HEK-293T
Method in brief: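 293T cells stably carrying a BMP-responsive-element luciferase reporter, 2 × 10^4 per well, attached overnight in phenol-red-free DMEM with 2 mM glycine and 2% heat-inactivated FBS. Pretreated 30 min with inhibitor, then 5 ng/mL BMP2 for 6 h. Bright-Glo luminescence read; IC50 by nonlinear regression.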

[7] = target: Receptor-interacting serine/threonine-protein kinase 2 (Homo sapiens, UniProt O43353); assay: Inhibition of RIPK2 (unknown origin) incubated for 30 mins in presence of [gamma33P]ATP by microplate reader analysis
TGF-beta receptor type-2 = TGF-beta receptor type-2 (Homo sapiens, UniProt P37173); assay: Inhibition of TGFBR2 (unknown origin) by LanthaScreen TR-FRET assay
Method in brief: (§3)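 Outsourced SelectScreen profiling using a LanthaScreen TR-FRET binding format, in which a tight-binding tracer is displaced from the kinase.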

Activin receptor type-2A = Activin receptor type-2A (Homo sapiens, UniProt P27037); assay: Inhibition of ACVR2A (unknown origin) by LanthaScreen TR-FRET assay; method in brief: as §3
Activin receptor type-2B = Activin receptor type-2B (Homo sapiens, UniProt Q13705); assay: Inhibition of ACVR2B (unknown origin) by LanthaScreen TR-FRET assay; method in brief: as §3
HEK293T [8] = assay: Inhibition of BMP signalling pathway in BMP2-stimulated human HEK293T cells assessed as decrease in SMAD1 phosphorylation at 25 uM preincubated for 30 mins followed by BMP2 stimulation and measured after 15 mins by Western blot analysis; format: cell-based; conditions: time 45.0 min
Method in brief: (§4)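 HEK293T cells, 3 × 10^5 per well, starved overnight in DMEM with 2 mM glycine and 2% heat-inactivated FBS. Pretreated 30 min with inhibitor, then 5 ng/mL BMP2 for 15 min. Lysed in M-PER with protease inhibitors. Western blot for pSMAD1/5, SMAD1, SMAD5 and GAPDH, quantified by densitometry.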

HEK293T [9] = assay: Inhibition of BMP signalling pathway in BMP2-stimulated human HEK293T cells assessed as decrease in SMAD5 phosphorylation at 25 uM preincubated for 30 mins followed by BMP2 stimulation and measured after 15 mins by Western blot analysis; format: cell-based; conditions: time 45.0 min; method in brief: as §4
HUVEC [10] = assay: Inhibition of BMP signalling pathway in BMP9-stimulated human HUVEC cells assessed as decrease in SMAD1 phosphorylation at 25 uM preincubated for 30 mins followed by BMP2 stimulation and measured after 15 mins by Western blot analysis; format: cell-based; conditions: time 45.0 min
Method in brief: (§5)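 HUVECs, about 3 × 10^5 per well, starved overnight in Kaighn's F-12 with 0.5% FBS and 30 μg/mL endothelial cell growth supplement. Pretreated 30 min with inhibitor, then stimulated with 0.5 ng/mL BMP9. Lysed in M-PER with protease and phosphatase inhibitors. Western blot for pSMAD1/5, SMAD1 and SMAD5, quantified by densitometry.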

HUVEC [11] = assay: Inhibition of BMP signalling pathway in BMP9-stimulated human HUVEC cells assessed as decrease in SMAD5 phosphorylation at 25 uM preincubated for 30 mins followed by BMP2 stimulation and measured after 15 mins by Western blot analysis; format: cell-based; conditions: time 45.0 min; method in brief: as §5
[12] = target: T2, Bone morphogenetic protein receptor type-2 (Homo sapiens) (UniProt Q13873); assay: as §1; method in brief: as §2
T2 sequence (whole entry): T1 sequence (Q13873 whole entry)

[13] = liver microsomes, read-out: CLH

Chain of Activin receptor type-2A (P27037 whole entry): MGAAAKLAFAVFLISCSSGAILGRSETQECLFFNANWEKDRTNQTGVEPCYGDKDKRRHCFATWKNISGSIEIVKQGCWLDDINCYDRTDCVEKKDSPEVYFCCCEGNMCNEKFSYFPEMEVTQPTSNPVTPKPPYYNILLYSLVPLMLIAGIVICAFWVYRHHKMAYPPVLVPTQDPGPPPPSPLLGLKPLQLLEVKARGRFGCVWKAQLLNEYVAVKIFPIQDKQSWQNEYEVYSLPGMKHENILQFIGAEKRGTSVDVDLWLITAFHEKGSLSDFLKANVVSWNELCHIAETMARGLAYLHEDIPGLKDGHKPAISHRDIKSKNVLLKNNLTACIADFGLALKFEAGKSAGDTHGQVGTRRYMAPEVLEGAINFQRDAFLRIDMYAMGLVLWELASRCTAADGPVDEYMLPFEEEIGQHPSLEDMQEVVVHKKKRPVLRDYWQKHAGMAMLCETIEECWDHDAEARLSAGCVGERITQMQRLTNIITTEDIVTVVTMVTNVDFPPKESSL
Chain of Activin receptor type-2B (Q13705 whole entry): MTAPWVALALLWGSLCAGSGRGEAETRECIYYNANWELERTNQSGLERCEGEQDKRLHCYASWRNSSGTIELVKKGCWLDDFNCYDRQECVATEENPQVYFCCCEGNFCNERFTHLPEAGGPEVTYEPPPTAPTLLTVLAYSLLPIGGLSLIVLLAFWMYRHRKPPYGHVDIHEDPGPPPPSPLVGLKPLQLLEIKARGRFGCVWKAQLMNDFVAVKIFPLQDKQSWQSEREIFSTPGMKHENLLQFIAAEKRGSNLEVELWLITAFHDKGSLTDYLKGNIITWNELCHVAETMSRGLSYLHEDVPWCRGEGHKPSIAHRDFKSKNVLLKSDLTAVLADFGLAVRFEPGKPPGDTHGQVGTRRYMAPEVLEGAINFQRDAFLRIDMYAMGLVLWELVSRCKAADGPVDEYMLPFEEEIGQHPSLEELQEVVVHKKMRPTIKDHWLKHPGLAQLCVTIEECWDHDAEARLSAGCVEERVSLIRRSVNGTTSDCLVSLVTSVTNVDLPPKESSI
Chain of TGF-beta receptor type-2 (P37173 whole entry): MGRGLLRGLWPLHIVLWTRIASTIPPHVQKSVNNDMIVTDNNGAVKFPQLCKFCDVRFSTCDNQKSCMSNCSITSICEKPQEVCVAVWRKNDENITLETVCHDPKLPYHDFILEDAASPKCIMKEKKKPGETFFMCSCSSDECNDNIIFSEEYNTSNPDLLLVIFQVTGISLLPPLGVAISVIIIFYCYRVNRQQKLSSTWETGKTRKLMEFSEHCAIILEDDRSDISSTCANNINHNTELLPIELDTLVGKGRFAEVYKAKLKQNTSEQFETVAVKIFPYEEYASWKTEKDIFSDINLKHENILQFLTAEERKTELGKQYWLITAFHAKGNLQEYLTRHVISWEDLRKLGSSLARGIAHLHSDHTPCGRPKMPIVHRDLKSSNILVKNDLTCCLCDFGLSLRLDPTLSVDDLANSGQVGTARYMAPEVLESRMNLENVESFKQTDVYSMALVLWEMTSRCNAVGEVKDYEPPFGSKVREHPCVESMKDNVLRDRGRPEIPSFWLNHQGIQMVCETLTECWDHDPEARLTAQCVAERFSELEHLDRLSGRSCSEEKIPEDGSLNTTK
Chain of Receptor-interacting serine/threonine-protein kinase 2 (O43353 whole entry): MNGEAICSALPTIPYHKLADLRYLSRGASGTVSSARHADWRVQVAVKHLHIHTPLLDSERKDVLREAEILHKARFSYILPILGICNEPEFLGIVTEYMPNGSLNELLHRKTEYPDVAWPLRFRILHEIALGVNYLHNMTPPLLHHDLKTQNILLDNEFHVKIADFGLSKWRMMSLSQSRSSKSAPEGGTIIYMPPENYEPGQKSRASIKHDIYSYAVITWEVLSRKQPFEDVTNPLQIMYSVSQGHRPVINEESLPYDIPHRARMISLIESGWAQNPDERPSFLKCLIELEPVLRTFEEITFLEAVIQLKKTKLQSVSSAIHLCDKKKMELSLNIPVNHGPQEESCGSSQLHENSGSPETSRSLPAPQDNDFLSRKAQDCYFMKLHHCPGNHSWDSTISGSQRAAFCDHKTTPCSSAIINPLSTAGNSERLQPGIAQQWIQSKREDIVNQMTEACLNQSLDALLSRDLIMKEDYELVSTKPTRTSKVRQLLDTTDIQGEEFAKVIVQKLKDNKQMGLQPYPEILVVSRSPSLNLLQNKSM

COc1cnc(Nc2cccc(S(N)(=O)=O)c2)nc1N1CCN(c2ccccc2)CC12CC2
Ki [1]: 220 nM

Cn1c(-c2ccc3cnccc3c2)nc2ccc(C(=O)NCc3cccc(C(N)=O)c3)cc21
Ki [1]: 22 nM | t1/2 [2]: 14 min | t1/2 [3]: 69 min | microsomal intrinsic clearance [4]: 99 µL/min/mg | microsomal intrinsic clearance [5]: 20 µL/min/mg | IC50 [6]: 29800 nM

c1ccc2c(-c3cnn4cc(-c5ccc(N6CCNCC6)cc5)cnc34)ccnc2c1
IC50 [7]: 25 nM | IC50 (TGF-beta receptor type-2): 4.2 nM | IC50 (Activin receptor type-2A): 9.3 nM | IC50 (Activin receptor type-2B): 9.3 nM | IC50 [6]: 82 nM | inhibition (HEK293T [8]): Active | inhibition (HEK293T [9]): Active | inhibition (HUVEC [10]): Active | inhibition (HUVEC [11]): Active

NS(=O)(=O)c1cccc(Nc2ncc(C(F)(F)F)c(N3CCN(c4ccccc4)C(=O)C3)n2)c1
inhibition [12]: inactive

COc1cnc(Nc2ccccc2)nc1N1CCN(c2ccccc2)CC1
inhibition [12]: inactive

COc1cnc(Nc2cccc(S(N)(=O)=O)c2)nc1N1CC2CC1CN2c1ccccc1 (stereo not drawn)
Ki [1]: 930 nM

NS(=O)(=O)c1cccc(Nc2ncc(F)c(N3CCN(c4ccccc4)C(=O)C3)n2)c1
Ki [1]: 236 nM

CC(C)Oc1cnc(Nc2cccc(S(N)(=O)=O)c2)nc1N1CCN(c2ccccc2)C(=O)C1
Ki [1]: > 200 nM

COc1cnc(Nc2cccc(S(N)(=O)=O)c2)nc1N1CC2CCC1CN2c1ccccc1 (stereo not drawn)
Ki [1]: 310 nM

COc1cnc(Nc2cccc(S(N)(=O)=O)c2)nc1N1CC2CCC(C1)N2c1ccccc1
Ki [1]: 220 nM

CNC(=O)c1ccc2nc(-c3ccc4cnccc4c3)n([C@@H]3CC[C@@H](C(=O)NC)C3)c2c1
Ki [1]: > 1000 nM

COc1cnc(Nc2cccc(S(N)(=O)=O)c2)nc1N1CC(F)(c2ccccc2)C1
Ki [1]: 18 nM | t1/2 [2]: 21 min | t1/2 [3]: 170 min | microsomal intrinsic clearance [4]: 65 µL/min/mg | microsomal intrinsic clearance [5]: 8 µL/min/mg

CNC(=O)[C@@H]1CC[C@@H](n2c(-c3cccc(Cl)c3)nc3ccc(C(=O)NCc4cccc(C(N)=O)c4)cc32)C1
Ki [1]: > 1000 nM

CCOc1cnc(Nc2cccc(S(N)(=O)=O)c2)nc1N1CCN(c2ccccc2)C(=O)C1
Ki [1]: 5 nM | t1/2 [2]: 18 min | t1/2 [3]: 73 min | microsomal intrinsic clearance [4]: 79 µL/min/mg | microsomal intrinsic clearance [5]: 19 µL/min/mg

COc1cnc(Nc2cccc(S(N)(=O)=O)c2)nc1N1CCN(c2ccccc2)CC1
Ki [1]: 40 nM | t1/2 [2]: 12 min | t1/2 [3]: 77 min | microsomal intrinsic clearance [4]: 120 µL/min/mg | microsomal intrinsic clearance [5]: 18 µL/min/mg | IC50 [6]: 8720 nM | inhibition (HEK293T [8]): Active | inhibition (HEK293T [9]): Active | inhibition (HUVEC [10]): Active | inhibition (HUVEC [11]): Active

COc1cnc(Nc2cccc(S(N)(=O)=O)c2)nc1N1CCN(c2ccccc2)CC1C(F)(F)F (stereo not drawn)
Ki [1]: 430 nM

NS(=O)(=O)c1cccc(Nc2ncc(OC(F)F)c(N3CCN(c4ccccc4)C(=O)C3)n2)c1
Ki [1]: > 200 nM

COc1cnc(Nc2cccc(S(N)(=O)=O)c2)nc1N1CCN(c2ccccn2)CC1
half-life at 2 µM ([2]; liver microsomes): 9 min | half-life at 2 µM ([3]; liver microsomes): 43 min | microsomal intrinsic clearance at 2 µM [4, 13]: 159 µL/min/mg | microsomal intrinsic clearance at 2 µM [5, 13]: 32 µL/min/mg

Cc1sc2c(c1C)C(c1ccc(Cl)cc1)=N[C@@H](CC(=O)OC(C)(C)C)c1nnc(C)n1-2
t1/2 [3]: 14 min

COc1cnc(Nc2cccc(S(N)(=O)=O)c2)nc1N1CCN(c2ccccc2)C(C)C1 (stereo not drawn)
Ki [1]: 118 nM | t1/2 [2]: 6 min | t1/2 [3]: 60 min | microsomal intrinsic clearance [4]: 220 µL/min/mg | microsomal intrinsic clearance [5]: 23 µL/min/mg

CNC(=O)[C@@H]1CC[C@@H](n2c(-c3cc(Cl)cc(Cl)c3)nc3ccc(C(=O)NCc4cccc(C(N)=O)c4)cc32)C1
Ki [1]: > 1000 nM

Cc1nnc2n1-c1ccc(Cl)cc1C(c1ccccc1)=NC2 [ALPRAZOLAM]
t1/2 [2]: 258 min | t1/2 [3]: 620 min | microsomal CLint at 2 µM [4, 13]: 5 µL/min/mg

COc1cnc(Nc2cccc(S(N)(=O)=O)c2)nc1N1CCNCC1
Ki [1]: 250 nM

COc1cnc(Nc2cccc(S(N)(=O)=O)c2)nc1N1CCN(c2ccccc2)CC1C (stereo not drawn)
Ki [1]: 88 nM | t1/2 [2]: 6 min | t1/2 [3]: 79 min | microsomal intrinsic clearance [4]: 233 µL/min/mg | microsomal intrinsic clearance [5]: 18 µL/min/mg

CNC(=O)[C@@H]1CC[C@@H](n2c(-c3ccc4cnccc4c3)nc3ccc(C(=O)NCc4ccccc4)cc32)C1
Ki [1]: 39 nM
